Source: ChEMBL document CHEMBL1148541, “Biological evaluation of 1-alkyl-3-phenylthioureas as orally active HDL-elevating agents” (Bioorg Med Chem Lett, 2006)

Key:
Type in all cases: functional
Rattus norvegicus [1] = assay: Increase of HDL level in cholesterol-fed male rats by FPLC method at 71 mg/kg/day relative to control
In short: (§1)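 Groups of six male Sprague–Dawley rats on a cholesterol diet received drug in the diet, ad libitum, for 8 days. Serum lipoproteins separated by FPLC, adapted for robotic automation, and cholesterol quantitated enzymatically by colorimetry. HDL given as % change versus untreated controls, with significance set at p < 0.05.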

Rattus norvegicus [2] = assay: Increase of total cholesterol level in cholesterol-fed male rats at 71 mg/kg/day relative to control
In short: (§2)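 Dietary (ad libitum) dosing of groups of six male Sprague–Dawley rats on a cholesterol diet for 8 days. Serum total cholesterol was quantitated enzymatically by a colorimetric method and expressed as % change relative to untreated controls, with significance at p < 0.05.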

Rattus norvegicus [3] = assay: Triglyceride level in cholesterol-fed male rats at 71 mg/kg/day relative to control
In short: (§3)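 Male Sprague–Dawley rats on a cholesterol diet, in groups of six, received the compound in the diet ad libitum for 8 days. Serum triglycerides are expressed as % change relative to untreated controls, with significance at p < 0.05 versus controls.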

Rattus norvegicus [4] = assay: Increase of HDL level in cholesterol-fed male rats by ultracentrifugation method at 71 mg/kg/day relative to control
In short: (§4)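 Cholesterol-fed male Sprague–Dawley rats, six per group, given drug in the diet ad libitum for 8 days. Serum lipoproteins separated by classical ultracentrifugation and HDL cholesterol measured by an enzymatic colorimetric method. Expressed as % change versus untreated controls, with significance set at p < 0.05.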

Rattus norvegicus [5] = assay: Weight gain in cholesterol-fed male rats at 71 mg/kg/day relative to control
In short: (§5)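 Groups of six male Sprague–Dawley rats on a cholesterol diet received the compound in the diet, ad libitum, over 8 days. Body weight gain is reported as % change relative to untreated controls.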

Rattus norvegicus [6] = assay: Increase of total cholesterol level in cholesterol-fed male rats at 88 mg/kg/day relative to control; in short: as §2
Rattus norvegicus [7] = assay: Increase of HDL level in cholesterol-fed male rats by ultracentrifugation method at 88 mg/kg/day relative to control
In short: (§6)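 Compound given in the diet, ad libitum, to groups of six male Sprague–Dawley rats on a cholesterol diet for 8 days. Serum lipoproteins were separated by classical ultracentrifugation, and HDL cholesterol was quantitated by an enzymatic colorimetric method. Results are reported as % change relative to untreated controls, with significance at p < 0.05 versus controls.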

Rattus norvegicus [8] = assay: Triglyceride level in cholesterol-fed male rats at 88 mg/kg/day relative to control; in short: as §3
Rattus norvegicus [9] = assay: Increase of Apolipoprotein A-I level in cholesterol-fed male rats at 88 mg/kg/day relative to control
In short: (§7)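 Drug mixed into diet, fed ad libitum for 8 days to groups of six male Sprague–Dawley rats on a cholesterol diet. Serum Apo A-I measured by SDS–polyacrylamide gel electrophoresis or by rat competition ELISA. Reported as % change versus untreated controls, with significance set at p < 0.05.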

Rattus norvegicus [10] = assay: Weight gain in cholesterol-fed male rats at 88 mg/kg/day relative to control; in short: as §5
Rattus norvegicus [11] = species on record: Rattus norvegicus; assay: Increase in liver enzyme Aspartate aminotransferase; design: concentration or dose not given beside the values
Rattus norvegicus [12] = species on record: Rattus norvegicus; assay: Increase in liver enzyme Alanine aminotransferase
Rattus norvegicus [13] = assay: Increase of HDL level in cholesterol-fed male rats by FPLC method at 88 mg/kg/day relative to control; in short: as §1
Rattus norvegicus [14] = assay: Weight gain in cholesterol-fed male rats at 73 mg/kg/day relative to control; in short: as §5
Rattus norvegicus [15] = assay: Increase of HDL level in cholesterol-fed male rats by ultracentrifugation method at 73 mg/kg/day relative to control; in short: as §6
Rattus norvegicus [16] = assay: Increase of total cholesterol level in cholesterol-fed male rats at 73 mg/kg/day relative to control; in short: as §2
Rattus norvegicus [17] = assay: Increase of Apolipoprotein A-I level in cholesterol-fed male rats at 73 mg/kg/day relative to control; in short: as §7
Rattus norvegicus [18] = assay: Increase of HDL level in cholesterol-fed male rats by FPLC method at 73 mg/kg/day relative to control; in short: as §1
Rattus norvegicus [19] = assay: Triglyceride level in cholesterol-fed male rats at 73 mg/kg/day relative to control; in short: as §3
Rattus norvegicus [20] = assay: Increase of HDL level in cholesterol-fed male rats by ultracentrifugation method at 81 mg/kg/day relative to control; in short: as §6
Rattus norvegicus [21] = assay: Increase of HDL level in cholesterol-fed male rats by FPLC method at 81 mg/kg/day relative to control; in short: as §1
Rattus norvegicus [22] = assay: Triglyceride level in cholesterol-fed male rats at 81 mg/kg/day relative to control; in short: as §3
Rattus norvegicus [23] = assay: Weight gain in cholesterol-fed male rats at 81 mg/kg/day relative to control; in short: as §5
Rattus norvegicus [24] = assay: Increase of Apolipoprotein A-I level in cholesterol-fed male rats at 81 mg/kg/day relative to control; in short: as §7
Rattus norvegicus [25] = assay: Increase of total cholesterol level in cholesterol-fed male rats at 81 mg/kg/day relative to control; in short: as §2
Rattus norvegicus [26] = assay: Increase of total cholesterol level in cholesterol-fed male rats at 82 mg/kg/day relative to control; in short: as §2
Rattus norvegicus [27] = assay: Weight gain in cholesterol-fed male rats at 82 mg/kg/day relative to control; in short: as §5
Rattus norvegicus [28] = assay: Increase of HDL level in cholesterol-fed male rats by ultracentrifugation method at 82 mg/kg/day relative to control; in short: as §6
Rattus norvegicus [29] = assay: Triglyceride level in cholesterol-fed male rats at 82 mg/kg/day relative to control; in short: as §3
Rattus norvegicus [30] = assay: Increase of HDL level in cholesterol-fed male rats by FPLC method at 82 mg/kg/day relative to control; in short: as §1
Rattus norvegicus [31] = assay: Increase of Apolipoprotein A-I level in cholesterol-fed male rats at 82 mg/kg/day relative to control; in short: as §7
Rattus norvegicus [32] = assay: Triglyceride level in cholesterol-fed male rats at 70 mg/kg/day relative to control; in short: as §3
Rattus norvegicus [33] = assay: Weight gain in cholesterol-fed male rats at 70 mg/kg/day relative to control; in short: as §5
Rattus norvegicus [34] = assay: Increase of HDL level in cholesterol-fed male rats by ultracentrifugation method at 70 mg/kg/day relative to control; in short: as §4
Rattus norvegicus [35] = assay: Increase of Apolipoprotein A-I level in cholesterol-fed male rats at 70 mg/kg/day relative to control; in short: as §7
Rattus norvegicus [36] = assay: Increase of total cholesterol level in cholesterol-fed male rats at 70 mg/kg/day relative to control; in short: as §2
Rattus norvegicus [37] = assay: Increase of HDL level in cholesterol-fed male rats by FPLC method at 70 mg/kg/day relative to control; in short: as §1

With `CCC/N=C(\S)Nc1cc(C)ccc1OC` the Activity (Rattus norvegicus [1]) was 63%, the Activity (Rattus norvegicus [2]) was 71% and the Activity (Rattus norvegicus [3]) was -38%. For the same compound, the Activity (Rattus norvegicus [4]) was 84% and the Activity (Rattus norvegicus [5]) was -16%.

`Cc1ccc(Cl)cc1/N=C(\S)NCC(C)(C)C` gave an Activity (Rattus norvegicus [6]) of 3%, an Activity (Rattus norvegicus [7]) of 122% and an Activity (Rattus norvegicus [8]) of -66%. It also gave an Activity (Rattus norvegicus [9]) of 89%, an Activity (Rattus norvegicus [10]) of 7% and an Activity (Rattus norvegicus [11]) of 49%. For the same compound, the Activity (Rattus norvegicus [12]) was 111% and the Activity (Rattus norvegicus [13]) was 196%.

`CC/N=C(\S)Nc1cc(Cl)ccc1C` was tested, and the Activity (Rattus norvegicus [14]) was -107%, the Activity (Rattus norvegicus [15]) was 110% and the Activity (Rattus norvegicus [16]) was 32%. It also gave an Activity (Rattus norvegicus [17]) of 27%, an Activity (Rattus norvegicus [18]) of 215% and an Activity (Rattus norvegicus [11]) of 162%. It also gave an Activity (Rattus norvegicus [19]) of -64% and an Activity (Rattus norvegicus [12]) of 81%.

In the case of `CCC(C)(C)/N=C(\S)Nc1cc(Cl)ccc1C`, the Activity (Rattus norvegicus [20]) was 55%, the Activity (Rattus norvegicus [21]) was 39% and the Activity (Rattus norvegicus [22]) was -14%. For the same compound, the Activity (Rattus norvegicus [23]) was 15%, the Activity (Rattus norvegicus [24]) was 64% and the Activity (Rattus norvegicus [25]) was -10%.

Work on `Cc1ccc(Cl)cc1N/C(S)=N/C(C)C(C)(C)C` (centres undefined) yielded an Activity (Rattus norvegicus [26]) of 15%, an Activity (Rattus norvegicus [27]) of -24% and an Activity (Rattus norvegicus [28]) of 93%. The Activity (Rattus norvegicus [29]) was -35%, the Activity (Rattus norvegicus [30]) was 109% and the Activity (Rattus norvegicus [31]) was 34%.

For `CCC/N=C(\S)Nc1cc(Cl)ccc1CC`, the Activity (Rattus norvegicus [32]) was -61%, the Activity (Rattus norvegicus [33]) was -33% and the Activity (Rattus norvegicus [34]) was 101%. It also gave an Activity (Rattus norvegicus [35]) of 43%, an Activity (Rattus norvegicus [36]) of 28% and an Activity (Rattus norvegicus [37]) of 369%.
